Assay results taken from PMC2858063 (Steroids, 2010).

Columns and labels:
hu-mPRα [1] = target: T1, hu-mPRα (Homo sapiens, UniProt Q86WK9); assay: hu-mPRα steroid binding assay; conditions: for RBA (Relative Binding Affinity): compared with progesterone (=100), human mPRα; for binding to hu-mPRα (in words): this study, Fig. 1, Table 1
T1 sequence (Q86WK9 1-346): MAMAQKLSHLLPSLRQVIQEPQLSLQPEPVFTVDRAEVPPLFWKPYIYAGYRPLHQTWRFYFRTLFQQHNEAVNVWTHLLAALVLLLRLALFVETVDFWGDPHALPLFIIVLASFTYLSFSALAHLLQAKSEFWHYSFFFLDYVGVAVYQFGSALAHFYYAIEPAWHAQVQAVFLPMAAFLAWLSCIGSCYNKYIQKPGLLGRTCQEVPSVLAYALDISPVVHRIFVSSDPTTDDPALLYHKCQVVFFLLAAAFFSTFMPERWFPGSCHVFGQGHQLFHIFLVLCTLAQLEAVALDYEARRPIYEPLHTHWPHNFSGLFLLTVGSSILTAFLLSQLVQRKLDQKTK

hu-mPRα [2] = target: T1, hu-mPRα; assay: MAPK activation assay; format: cell-based; conditions: 100 nM, 10 min, mPRα-transfected MDA-MB-231 cells
Outline: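 Control and mPRα-transfected MDA-MB-231 cells were serum-starved 5–6 days, then treated 10 min with progestins (100 nM; 1–100 nM for concentration-response), with EGF as positive control. Lysis was in RIPA buffer plus protease inhibitors. Lysate (10 μg/lane, non-reducing) ran on duplicate SDS gels, was blotted, and was probed for total or phospho-p42/44 with rabbit monoclonals, then HRP anti-rabbit 1 h. Detection was by chemiluminescence on film. Runs were repeated 3–4 times, with statistics versus vehicle.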

human nPR = target: T2, human nPR (Homo sapiens, UniProt P06401); assay: nPR steroid binding assay; conditions: that of progesterone
T2 sequence (P06401 679-933 limits assumed): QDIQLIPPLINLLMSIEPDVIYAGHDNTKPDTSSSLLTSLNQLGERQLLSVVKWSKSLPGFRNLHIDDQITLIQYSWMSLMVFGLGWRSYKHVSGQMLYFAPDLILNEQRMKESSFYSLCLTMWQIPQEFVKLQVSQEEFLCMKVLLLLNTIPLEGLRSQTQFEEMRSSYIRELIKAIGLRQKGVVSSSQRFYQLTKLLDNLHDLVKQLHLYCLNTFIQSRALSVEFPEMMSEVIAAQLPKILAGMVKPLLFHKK

human PR-B = target: T3, human PR-B (Homo sapiens, UniProt P06401); assay: nPR luciferase reporter assay; format: cell-based; conditions: for nPR antagonist activity: 20 and 100 nM in the presence of 5 nM progesterone
T3 sequence (P06401 1-933): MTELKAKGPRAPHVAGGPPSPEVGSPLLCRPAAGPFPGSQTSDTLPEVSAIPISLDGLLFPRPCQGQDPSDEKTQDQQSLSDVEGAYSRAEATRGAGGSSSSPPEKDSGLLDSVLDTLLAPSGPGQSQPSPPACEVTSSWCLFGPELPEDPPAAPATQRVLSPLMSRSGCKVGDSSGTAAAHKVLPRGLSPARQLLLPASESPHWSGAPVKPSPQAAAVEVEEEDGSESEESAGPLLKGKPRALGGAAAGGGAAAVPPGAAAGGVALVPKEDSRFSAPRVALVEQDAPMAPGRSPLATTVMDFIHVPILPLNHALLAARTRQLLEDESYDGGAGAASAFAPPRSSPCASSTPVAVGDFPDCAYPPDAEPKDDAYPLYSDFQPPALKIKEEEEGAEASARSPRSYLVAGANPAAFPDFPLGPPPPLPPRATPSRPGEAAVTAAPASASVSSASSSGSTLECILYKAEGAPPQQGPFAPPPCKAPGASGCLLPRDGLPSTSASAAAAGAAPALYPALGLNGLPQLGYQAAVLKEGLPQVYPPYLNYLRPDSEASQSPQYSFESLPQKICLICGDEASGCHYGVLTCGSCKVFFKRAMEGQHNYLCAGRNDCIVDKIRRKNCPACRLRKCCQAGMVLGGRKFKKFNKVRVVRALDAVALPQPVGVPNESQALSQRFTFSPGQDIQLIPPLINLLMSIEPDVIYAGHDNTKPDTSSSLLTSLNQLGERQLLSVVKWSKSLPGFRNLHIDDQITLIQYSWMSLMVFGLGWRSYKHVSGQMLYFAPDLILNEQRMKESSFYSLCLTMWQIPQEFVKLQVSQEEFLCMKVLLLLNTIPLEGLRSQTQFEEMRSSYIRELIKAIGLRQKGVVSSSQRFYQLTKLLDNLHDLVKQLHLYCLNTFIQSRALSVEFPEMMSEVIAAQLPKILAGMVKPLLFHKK
Outline: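 MCF-7 cells in phenol red-free DMEM were co-transfected with human PR-B vector (0.25 μg), MMTV-luciferase reporter (0.6 μg) and Renilla pRL-TK (0.5 μg). […] Cells grew overnight to 90% confluence. Dual-luciferase readings were taken, 10 s each. Firefly/Renilla ratio was reported, in triplicate.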

female rabbits = conditions: s.c.; cited from earlier work

RBA (Relative Binding Affinity) (hu-mPRα [1]) [%] | binding to hu-mPRα (in words) (hu-mPRα [1]) | MAPK activation (phosphorylation of ERK) (hu-mPRα [2]) | relative binding affinity for nPR (human nPR) [%] | nPR antagonist activity (human PR-B) | nPR agonist activity (human PR-B; PR-B and PRE-luciferase reporter in MCF-7 cells, 50 nM (19-CH2P4 also 1–50 nM)) | Compound | progestational activity in comparison with progesterone (female rabbits)
92.7 | relatively high affinity | mPRα agonists | 2.3 | weak antagonist activity |  | 19a-methylprogesterone [19a-Methylprogesterone (Org OD 13-0)] | 
<1 | lost all affinity |  |  |  |  | CC[C@H]1CC[C@H]2[C@@H]3CCC4=CC(=O)CC[C@]4(C)[C@H]3CC[C@]12C(C)=O [13-Acetyl-18-norpregn-4-en-3-one] | 1/4
49.9 | low binding affinities |  |  |  |  | CC(=O)[C@H]1CC[C@H]2[C@@H]3CCC4=CC(=O)CC[C@]4(C)[C@H]3CC[C@]12C(C)=O [13-Acetyl-18-norprogesterone] | 1/3

Compound | RBA (Relative Binding Affinity) (hu-mPRα [1]) [%] | binding to hu-mPRα (in words) (hu-mPRα [1]) | MAPK activation (phosphorylation of ERK) (hu-mPRα [2]) | relative binding affinity for nPR (human nPR) [%] | nPR antagonist activity (human PR-B) | nPR agonist activity (human PR-B; PR-B and PRE-luciferase reporter in MCF-7 cells, 50 nM (19-CH2P4 also 1–50 nM)) | progestational activity in comparison with progesterone (female rabbits)
C=C[C@]12CCC(=O)C=C1CC[C@H]1[C@@H]3CC[C@H](C(C)=O)[C@@]3(C)CC[C@@H]12 [10-ethenyl-19-norprogesterone] | 257.7 | affinities higher than that of progesterone | mPRα agonists | 12.9 | weak antagonist activity |  | 
C=C[C@]12CC[C@H]3[C@@H](CCC4=CC(=O)CC[C@@]43C)[C@@H]1CC[C@@H]2C(C)=O [13-ethenyl-18-norprogesterone] | 168.2 | affinities higher than that of progesterone | mPRα agonists |  |  | showed nPR agonist activity | 
